# Experimental data: ChEMBL document CHEMBL4428053, “Application of a Parallel Synthetic Strategy in the Discovery of Biaryl Acyl Sulfonamides as Efficient and Selective NaV1.7 Inhibitors” (J Med Chem, 2016)
# Active and inactive are the calls of the source. The rule behind the calls is not given here.
# Columns and labels:
# in vitro = conditions: human, liver microsomes
# Cytochrome P450 3A4 [1] = biological target: T1, Cytochrome P450 3A4 (Homo sapiens, UniProt P08684)
# Mus musculus [2] = experiment: In vivo inhibition of Nav1.7 in C57BL/6 mouse assessed as reduction in histamine-induced scratching bouts at 300 mg/kg, po administered 4 hrs prior to histamine challenge measured for 15 mins; assay type: functional; conditions: C57BL/6, po
# In short: (§1)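 Mice were dosed orally with vehicle, diphenhydramine (30 mg/kg, n = 8) or test article at 30 (n = 9), 100 (n = 10) or 300 (n = 10) mg/kg; vehicle n = 12. All groups received histamine intradermally. Total scratch bouts were counted, with unbound plasma concentration reported per dose. Statistics: one-way ANOVA with Dunnett's test versus vehicle.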
# [3] = Unbound plasma concentration in C57BL/6 mouse model of histamine-induced scratching at 30 mg/kg, po administered 4 hrs prior to histamine challenge; assay type: ADME, organism-based; conditions: in vivo
# In short: as §1
# [4] = biological target: Sodium channel protein type 9 subunit alpha (Rattus norvegicus, UniProt O08562); experiment: Inhibition of rat Nav1.7 expressed in HEK293T cells incubated for 3 to 5 mins at -125 mV holding potential by electrophysiology assay; assay type: cell-based
# [5] = Free plasma concentration in naive C57BL/6 mouse assessed as effect on basic locomotor movement at 300 mg/kg, po measured after 4 hrs for 60 mins by open field test; assay type: ADME, organism-based; conditions: in vivo
# In short: (§2)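 Naive mice were dosed orally with vehicle or test article at 30, 100 or 300 mg/kg (n = 10 per group). Total basic movement in an open-field arena was recorded after dosing, and unbound plasma concentration was reported per dose.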
# [6] = Free plasma concentration in naive C57BL/6 mouse assessed as effect on basic locomotor movement at 30 mg/kg, po measured after 4 hrs for 60 mins by open field test; assay type: ADME, organism-based; conditions: in vivo
# In short: as §2
# [7] = biological target: Sodium channel protein type 2 subunit alpha (Homo sapiens, UniProt Q99250); experiment: Inhibition of human Nav1.2 expressed in CHO cells assessed as reduction in peak inward current by manual whole cell patch clamp electrophysiology assay; assay type: cell-based
# [8] = biological target: T2, Sodium channel protein type 9 subunit alpha (Homo sapiens, UniProt Q15858); experiment: Inhibition of human Nav1.7 at resting/closed state expressed in HEK293 cells at -140 mV holding potential by manual whole cell patch clamp electrophysiology assay; assay type: cell-based
# [9] = Half life in Harlan rat at 1 mg/kg, iv by LC-MS/MS analysis; assay type: ADME, organism-based; conditions: in vivo
# In short: (§3)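 Male fed rats. The IV dose was given in 100% DMSO. The oral dose was given in 1% Tween 80, 2% HPMC, 97% water/NaOH (pH 8.5).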
# [10] = Unbound plasma concentration in C57BL/6 mouse model of histamine-induced scratching at 100 mg/kg, po administered 4 hrs prior to histamine challenge; assay type: ADME, organism-based; conditions: in vivo
# In short: as §1
# [11] = Unbound plasma concentration in C57BL/6 mouse model of histamine-induced scratching at 300 mg/kg, po administered 4 hrs prior to histamine challenge; assay type: ADME, organism-based; conditions: in vivo
# In short: as §1
# [12] = biological target: T2, Sodium channel protein type 9 subunit alpha; experiment: Inhibition of human Nav1.7 expressed in HEK293 cells assessed as tonic block at pulse 1 by ionworks quattro electrophysiology assay; assay type: cell-based
# physchem = conditions: PBS, pH 7.4
# Cytochrome P450 2C9 [13] = biological target: T3, Cytochrome P450 2C9 (Homo sapiens, UniProt P11712)
# [14] = biological target: Sodium channel protein type 4 subunit alpha (Homo sapiens, UniProt P35499); experiment: Inhibition of human Nav1.4 expressed in HEK293 cells assessed as reduction in peak inward current by manual whole cell patch clamp electrophysiology assay; assay type: cell-based
# [15] = Clearance in Harlan rat at 1 mg/kg, iv by LC-MS/MS analysis; assay type: ADME, organism-based; conditions: in vivo
# In short: as §3
# [16] = Plasma protein binding in Harlan rat at 1 mg/kg, iv by LC-MS/MS analysis; assay type: ADME, organism-based; conditions: read-out: PPB (converted)
# [17] = biological target: Voltage-gated inwardly rectifying potassium channel KCNH2 (Homo sapiens, UniProt Q12809)
# Cytochrome P450 2D6 = Cytochrome P450 2D6 (Homo sapiens, UniProt P10635)
# [18] = Protein binding in mouse plasma at 5 uM after 45 mins by LC-MS/MS analysis; assay type: ADME, cell-free; conditions: read-out: PPB (converted)
# [19] = Free plasma concentration in naive C57BL/6 mouse assessed as effect on basic locomotor movement at 100 mg/kg, po measured after 4 hrs for 60 mins by open field test; assay type: ADME, organism-based; conditions: in vivo
# In short: as §2
# [20] = biological target: T2, Sodium channel protein type 9 subunit alpha; experiment: Inhibition of human Nav1.7 expressed in HEK293 cells assessed as reduction in peak inward current by manual whole cell patch clamp electrophysiology assay; assay type: cell-based
# Cytochrome P450 3A4 [21] = biological target: T1, Cytochrome P450 3A4; remark: listed apart in the source
# Cytochrome P450 2C9 [22] = biological target: T3, Cytochrome P450 2C9; remark: listed apart in the source
# [23] = biological target: Sodium channel protein type 3 subunit alpha (Homo sapiens, UniProt Q9NY46); experiment: Inhibition of human Nav1.3 expressed in CHO cells assessed as reduction in peak inward current by manual whole cell patch clamp electrophysiology assay; assay type: cell-based
# [24] = Toxicity in naive C57BL/6 mouse assessed as effect on basic locomotor movement at 300 mg/kg, po measured after 4 hrs for 60 mins by open field test; assay type: organism-based; conditions: in vivo
# In short: as §2
# [25] = Oral bioavailability in Harlan rat at 10 mg/kg by LC-MS/MS analysis; assay type: ADME, organism-based; conditions: in vivo
# In short: as §3
# [26] = biological target: Sodium channel protein type 10 subunit alpha (Homo sapiens, UniProt Q9Y5Y9); experiment: Inhibition of human Nav1.8 expressed in CHO cells assessed as reduction in peak inward current by manual whole cell patch clamp electrophysiology assay; assay type: cell-based
# [27] = biological target: T2, Sodium channel protein type 9 subunit alpha; experiment: Inhibition of human Nav1.7 expressed in HEK293 cells assessed as use-dependent block at pulse 26 by ionworks quattro electrophysiology assay; assay type: cell-based
# [28] = biological target: Sodium channel protein type 9 subunit alpha (Mus musculus, UniProt Q62205); experiment: Inhibition of mouse Nav1.7 expressed in HEK293 cells incubated for 3 to 5 mins at -125 mV holding potential by electrophysiology assay; assay type: cell-based
# [29] = Toxicity in C57BL/6 mouse assessed as reduction in locomotor activity at 100 mg/kg, po for 4 hrs by open field test; conditions: in vivo
# [30] = AUC (infinity) in Harlan rat at 1 mg/kg, iv by LC-MS/MS analysis; assay type: ADME, organism-based; design: dose 1 mg/kg, route intravenous, time infinity; conditions: in vivo
# In short: as §3
# Mus musculus [31] = experiment: In vivo inhibition of Nav1.7 in C57BL/6 mouse assessed as unbound plasma concentration required to reduce histamine-induced scratching bouts at 100 mg/kg, po administered 4 hrs prior to histamine challenge measured for 15 mins; assay type: functional, organism-based
# In short: as §1
# [32] = biological target: Sodium channel protein type 1 subunit alpha (Homo sapiens, UniProt P35498); experiment: Inhibition of human Nav1.1 expressed in HEK293 cells assessed as reduction in peak inward current by manual whole cell patch clamp electrophysiology assay; assay type: cell-based
# [33] = biological target: T2, Sodium channel protein type 9 subunit alpha; experiment: Inhibition of human Nav1.7 at 20% inactivated state expressed in HEK293 cells at -140 mV holding potential followed by channel inactivation by manual whole cell patch clamp electrophysiology assay; assay type: cell-based
# In short: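 Tested on channels about 20% inactivated.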
# T2 sequence (Q15858 whole entry): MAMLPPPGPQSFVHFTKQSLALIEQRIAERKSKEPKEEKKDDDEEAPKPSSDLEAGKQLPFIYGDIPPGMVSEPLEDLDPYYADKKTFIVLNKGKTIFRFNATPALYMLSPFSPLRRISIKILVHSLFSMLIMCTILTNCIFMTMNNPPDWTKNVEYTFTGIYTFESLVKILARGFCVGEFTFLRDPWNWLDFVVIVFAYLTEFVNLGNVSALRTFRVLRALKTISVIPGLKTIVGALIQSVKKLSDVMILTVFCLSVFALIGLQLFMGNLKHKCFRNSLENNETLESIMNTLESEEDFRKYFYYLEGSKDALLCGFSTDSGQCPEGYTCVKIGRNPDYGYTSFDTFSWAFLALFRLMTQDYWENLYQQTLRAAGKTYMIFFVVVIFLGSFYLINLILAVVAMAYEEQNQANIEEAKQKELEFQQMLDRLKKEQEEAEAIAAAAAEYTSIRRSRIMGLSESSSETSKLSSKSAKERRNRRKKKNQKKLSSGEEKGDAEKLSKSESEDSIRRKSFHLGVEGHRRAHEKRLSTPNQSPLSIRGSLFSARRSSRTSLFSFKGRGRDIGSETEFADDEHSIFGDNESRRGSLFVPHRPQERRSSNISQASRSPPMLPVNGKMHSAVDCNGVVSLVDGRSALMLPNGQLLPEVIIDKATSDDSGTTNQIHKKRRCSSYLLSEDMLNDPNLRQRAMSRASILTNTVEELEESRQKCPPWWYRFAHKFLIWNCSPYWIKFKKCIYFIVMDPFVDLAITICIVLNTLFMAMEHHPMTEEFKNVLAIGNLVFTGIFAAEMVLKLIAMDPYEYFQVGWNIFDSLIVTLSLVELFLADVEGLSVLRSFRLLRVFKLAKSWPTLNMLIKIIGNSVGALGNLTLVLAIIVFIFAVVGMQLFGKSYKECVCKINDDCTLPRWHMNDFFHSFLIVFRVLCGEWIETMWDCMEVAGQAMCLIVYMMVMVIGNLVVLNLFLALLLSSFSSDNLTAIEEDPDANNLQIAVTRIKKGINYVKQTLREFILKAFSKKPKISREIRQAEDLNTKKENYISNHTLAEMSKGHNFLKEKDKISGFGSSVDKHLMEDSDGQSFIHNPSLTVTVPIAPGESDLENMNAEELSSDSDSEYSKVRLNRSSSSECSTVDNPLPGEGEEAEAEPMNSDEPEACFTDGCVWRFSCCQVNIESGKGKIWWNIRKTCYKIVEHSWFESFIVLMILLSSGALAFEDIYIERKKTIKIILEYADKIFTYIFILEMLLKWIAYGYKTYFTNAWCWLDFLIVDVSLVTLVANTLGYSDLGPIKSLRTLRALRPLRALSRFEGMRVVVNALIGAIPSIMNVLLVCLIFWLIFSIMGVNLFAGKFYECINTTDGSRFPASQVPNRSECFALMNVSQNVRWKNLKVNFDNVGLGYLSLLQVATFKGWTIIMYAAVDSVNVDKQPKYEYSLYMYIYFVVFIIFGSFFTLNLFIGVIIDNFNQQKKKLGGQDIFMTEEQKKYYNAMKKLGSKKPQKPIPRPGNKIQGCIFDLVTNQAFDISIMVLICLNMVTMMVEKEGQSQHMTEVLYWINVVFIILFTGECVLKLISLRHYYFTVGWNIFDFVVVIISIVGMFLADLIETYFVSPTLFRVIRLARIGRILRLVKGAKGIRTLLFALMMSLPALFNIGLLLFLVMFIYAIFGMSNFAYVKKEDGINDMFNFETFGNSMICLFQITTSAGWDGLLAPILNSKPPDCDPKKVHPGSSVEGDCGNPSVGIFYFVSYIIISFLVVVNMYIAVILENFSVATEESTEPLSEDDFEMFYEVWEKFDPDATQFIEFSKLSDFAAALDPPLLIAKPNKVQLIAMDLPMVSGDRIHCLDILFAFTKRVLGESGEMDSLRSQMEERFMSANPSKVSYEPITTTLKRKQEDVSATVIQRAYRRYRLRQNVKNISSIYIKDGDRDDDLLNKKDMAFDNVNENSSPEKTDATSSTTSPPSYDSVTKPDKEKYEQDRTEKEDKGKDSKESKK
# T1 sequence (P08684 whole entry): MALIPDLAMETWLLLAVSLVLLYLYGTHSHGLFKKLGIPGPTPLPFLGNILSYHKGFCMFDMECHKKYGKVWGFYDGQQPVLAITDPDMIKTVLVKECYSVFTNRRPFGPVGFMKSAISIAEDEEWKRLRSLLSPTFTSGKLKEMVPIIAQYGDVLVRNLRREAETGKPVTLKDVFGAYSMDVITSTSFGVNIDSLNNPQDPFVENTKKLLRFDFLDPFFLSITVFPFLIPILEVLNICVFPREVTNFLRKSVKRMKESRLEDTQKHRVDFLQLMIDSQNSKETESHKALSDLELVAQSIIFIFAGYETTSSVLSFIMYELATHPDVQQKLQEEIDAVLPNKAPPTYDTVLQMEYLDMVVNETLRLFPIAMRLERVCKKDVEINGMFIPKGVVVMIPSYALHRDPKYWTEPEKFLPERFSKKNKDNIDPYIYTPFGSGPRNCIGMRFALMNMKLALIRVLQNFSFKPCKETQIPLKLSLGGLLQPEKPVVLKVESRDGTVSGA
# T3 sequence (P11712 whole entry): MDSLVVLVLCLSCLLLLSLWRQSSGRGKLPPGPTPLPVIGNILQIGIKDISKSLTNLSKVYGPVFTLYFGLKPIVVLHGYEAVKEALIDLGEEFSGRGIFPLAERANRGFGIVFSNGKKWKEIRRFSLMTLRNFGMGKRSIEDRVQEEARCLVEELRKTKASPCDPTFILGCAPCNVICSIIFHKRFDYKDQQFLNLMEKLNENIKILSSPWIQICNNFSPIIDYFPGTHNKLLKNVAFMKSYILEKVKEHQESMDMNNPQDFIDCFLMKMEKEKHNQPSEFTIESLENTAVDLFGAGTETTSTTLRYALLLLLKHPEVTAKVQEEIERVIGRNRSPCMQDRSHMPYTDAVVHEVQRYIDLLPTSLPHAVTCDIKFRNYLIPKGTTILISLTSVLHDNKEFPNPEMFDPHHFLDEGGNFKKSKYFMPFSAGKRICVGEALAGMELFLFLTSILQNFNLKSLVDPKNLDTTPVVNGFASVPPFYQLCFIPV
# Sodium channel protein type 4 subunit alpha, sequence (P35499 whole entry): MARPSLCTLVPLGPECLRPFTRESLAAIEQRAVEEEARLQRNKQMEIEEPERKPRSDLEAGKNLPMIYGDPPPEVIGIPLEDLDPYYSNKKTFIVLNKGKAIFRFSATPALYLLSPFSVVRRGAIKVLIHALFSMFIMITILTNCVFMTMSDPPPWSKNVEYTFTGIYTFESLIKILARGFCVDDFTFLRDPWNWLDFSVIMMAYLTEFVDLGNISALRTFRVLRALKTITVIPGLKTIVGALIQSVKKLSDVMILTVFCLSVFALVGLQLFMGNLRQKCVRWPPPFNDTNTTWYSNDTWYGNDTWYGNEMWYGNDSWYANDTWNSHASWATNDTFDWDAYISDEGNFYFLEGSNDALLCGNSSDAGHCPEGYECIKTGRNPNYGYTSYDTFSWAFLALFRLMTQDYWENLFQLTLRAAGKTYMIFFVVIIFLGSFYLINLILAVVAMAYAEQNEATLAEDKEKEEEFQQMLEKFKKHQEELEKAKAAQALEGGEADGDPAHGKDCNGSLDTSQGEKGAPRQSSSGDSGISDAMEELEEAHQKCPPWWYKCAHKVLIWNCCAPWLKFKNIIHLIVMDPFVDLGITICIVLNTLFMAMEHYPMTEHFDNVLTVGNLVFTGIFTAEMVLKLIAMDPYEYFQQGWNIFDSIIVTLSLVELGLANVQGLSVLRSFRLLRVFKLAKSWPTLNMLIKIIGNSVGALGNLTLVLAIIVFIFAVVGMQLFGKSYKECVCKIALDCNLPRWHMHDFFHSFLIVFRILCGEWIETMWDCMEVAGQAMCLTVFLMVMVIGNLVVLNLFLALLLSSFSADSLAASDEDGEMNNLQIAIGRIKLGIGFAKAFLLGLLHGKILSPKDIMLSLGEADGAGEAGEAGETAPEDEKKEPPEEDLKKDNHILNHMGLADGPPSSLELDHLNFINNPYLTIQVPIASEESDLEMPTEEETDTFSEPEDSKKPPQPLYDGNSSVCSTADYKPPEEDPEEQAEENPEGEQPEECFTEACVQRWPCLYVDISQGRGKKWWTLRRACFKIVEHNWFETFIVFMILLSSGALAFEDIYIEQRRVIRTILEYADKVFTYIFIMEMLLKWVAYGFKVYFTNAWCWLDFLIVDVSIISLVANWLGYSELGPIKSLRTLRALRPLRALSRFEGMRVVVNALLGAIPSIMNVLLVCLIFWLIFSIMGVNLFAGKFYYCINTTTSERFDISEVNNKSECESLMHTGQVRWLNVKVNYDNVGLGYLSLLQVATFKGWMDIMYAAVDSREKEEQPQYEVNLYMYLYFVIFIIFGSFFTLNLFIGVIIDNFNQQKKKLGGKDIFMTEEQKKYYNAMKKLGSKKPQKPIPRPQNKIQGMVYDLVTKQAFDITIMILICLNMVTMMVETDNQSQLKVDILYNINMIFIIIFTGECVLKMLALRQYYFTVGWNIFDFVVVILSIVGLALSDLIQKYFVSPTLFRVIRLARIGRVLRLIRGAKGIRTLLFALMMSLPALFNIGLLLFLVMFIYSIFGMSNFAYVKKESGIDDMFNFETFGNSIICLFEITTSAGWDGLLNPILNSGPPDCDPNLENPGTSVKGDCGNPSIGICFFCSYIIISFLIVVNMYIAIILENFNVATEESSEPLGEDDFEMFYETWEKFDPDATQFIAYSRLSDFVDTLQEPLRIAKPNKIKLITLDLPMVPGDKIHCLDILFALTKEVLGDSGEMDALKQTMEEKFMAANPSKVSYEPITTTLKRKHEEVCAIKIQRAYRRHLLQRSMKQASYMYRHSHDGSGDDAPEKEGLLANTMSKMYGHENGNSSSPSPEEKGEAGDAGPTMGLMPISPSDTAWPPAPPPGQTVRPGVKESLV
smiles,measurement,setting,value
COc1cc(C(=O)NS(C)(=O)=O)c(F)cc1-c1cnc(Oc2cc(F)ccc2F)c(Cl)c1,microsomal CLint at 1 µM,in vitro,27 µL/min/mg
same,IC50,Cytochrome P450 3A4 [1],> 50 µM
same,inhibition in vivo at 300 mg/kg,Mus musculus [2],75%
same,Cp(f),[3],294 nM
same,IC50,[4],3.69 µM
same,Cp(f),[5],3720 nM
same,Cp(f),[6],640 nM
same,IC50,[7],9.8 µM
same,IC50,[8],> 30 µM
same,half-life,[9],1.84 h
same,Cp(f),[10],1270 nM
same,Cp(f),[11],4160 nM
same,IC50,[12],0.044 µM
same,solubility thermodynamic at 24 h,physchem,398 µM
same,IC50,Cytochrome P450 2C9 [13],45.3 µM
same,IC50,[14],1.1 µM
same,clearance,[15],6.5 mL/min/kg
same,fraction unbound,[16],0.004
same,Ki,[17],> 30 µM
same,IC50,Cytochrome P450 2D6,> 50 µM
same,"fraction unbound at 0.75 h, 5 µM",[18],0.014
same,Cp(f),[19],2390 nM
same,IC50,[20],0.051 µM
same,IC50,Cytochrome P450 3A4 [21],> 50 µM
same,IC50,Cytochrome P450 2C9 [22],49.6 µM
same,IC50,[23],12.5 µM
same,Activity,[24],Non-Toxic
same,bioavailability,[25],> 100%
same,IC50,[26],15.6 µM
same,IC50,[27],0.042 µM
same,IC50,[28],0.115 µM
same,Activity,[29],Non-Toxic
same,AUC(0-inf),[30],5.4 µM·h
same,Activity,Mus musculus [31],inactive
same,IC50,[32],8.5 µM
same,IC50,[33],0.051 µM
